Measurements gathered from unrelated publications.
Lines come from different studies, so protocols differ.
Target: Serine/threonine-protein kinase DCLK1 (DCLK1, Homo sapiens, UniProt O15075)
Method: competition with immobilised ligand
Sequence (O15075 1-740, as in one of the studies): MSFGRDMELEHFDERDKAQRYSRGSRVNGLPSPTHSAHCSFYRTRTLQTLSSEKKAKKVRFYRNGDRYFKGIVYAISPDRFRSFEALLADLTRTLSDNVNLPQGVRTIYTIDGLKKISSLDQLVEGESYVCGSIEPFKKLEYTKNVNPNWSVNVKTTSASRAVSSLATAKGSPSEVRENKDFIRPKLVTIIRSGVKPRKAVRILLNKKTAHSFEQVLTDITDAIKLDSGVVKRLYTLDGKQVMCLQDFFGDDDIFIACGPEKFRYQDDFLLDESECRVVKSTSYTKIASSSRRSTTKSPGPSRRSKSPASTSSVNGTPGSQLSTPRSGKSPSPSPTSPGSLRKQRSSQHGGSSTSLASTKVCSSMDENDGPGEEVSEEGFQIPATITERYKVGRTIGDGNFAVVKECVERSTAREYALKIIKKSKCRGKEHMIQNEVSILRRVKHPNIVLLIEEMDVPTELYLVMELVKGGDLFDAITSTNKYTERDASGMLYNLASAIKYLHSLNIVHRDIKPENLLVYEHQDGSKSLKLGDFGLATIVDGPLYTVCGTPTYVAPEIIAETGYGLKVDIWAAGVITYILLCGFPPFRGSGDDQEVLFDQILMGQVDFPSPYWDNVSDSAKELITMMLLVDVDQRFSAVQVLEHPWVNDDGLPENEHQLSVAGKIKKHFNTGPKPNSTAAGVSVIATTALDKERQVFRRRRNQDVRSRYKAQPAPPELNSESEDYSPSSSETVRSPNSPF

SMILES	assay	conditions	remaining binding
Cc1noc([C@H]2C[C@@H](c3ccc(C(F)(F)F)cc3)CN(C(=O)N3CCS(=O)(=O)C3)C2)n1	cell-free assay	1 µM	75%
F[C@@H]1CCN(c2nccc(-c3cnn4ncccc34)n2)C1	binding	1 µM	82%
CC(=O)Nc1c(C(C)=O)c(=O)n(C)c2nc(-c3ccc(Cl)cc3Cl)c(-c3ccc(Cl)cc3)cc12	cell-free assay	1 µM	100%
COc1cnc(Nc2cccc(S(N)(=O)=O)c2)nc1N1CCN(c2ccccc2)C(=O)C1	binding	1 µM	83%
CN([C@@H]1CCc2c(CC(=O)O)c3cc(S(C)(=O)=O)ccc3n2C1)S(=O)(=O)c1ccc(F)cc1	cell-free assay	1 µM	79%
FC(F)(F)Oc1cccc(-c2cnc3ccc(-c4ccncc4)nn23)c1	cell-free assay	5 µM	69%
O=C(Nc1c[nH]nc1C(=O)NC1CCNCC1)c1cc(F)cc(F)c1	binding	1 µM	79%
O=C(c1ccc(Nc2ncc(Cl)c(-c3cc4ccccc4s3)n2)cc1)N1CCC(N2CCCC2)CC1	binding	1 µM	100%
CCN1CCN(Cc2ccc(C(=O)Nc3ccc(C)c(Oc4ccc5c(c4)CC(=O)N5)c3)cc2C(F)(F)F)CC1	binding	1 µM	88%
Cc1nccc(COC(=O)N2C[C@@H]3[C@@H](CNC(=O)c4ccc5[nH]nnc5c4)[C@@H]3C2)n1	cell-free assay	1 µM	90%
COc1cc(N2CCN(C)CC2)ccc1Nc1ncc2c(n1)N(C)c1ccccc1C(=O)N2CC(F)(F)F	binding	1 µM	< 10%
CN(CCCC(F)(F)F)c1nccc(-c2cnn3ncccc23)n1	binding	1 µM	90%
Cc1c(NC(=O)c2cc(C(N)=O)nc3cc(F)ccc23)c(C(F)(F)F)nn1Cc1ccc(C#N)cc1	cell-free assay	1 µM	85%
c1cnn2ncc(-c3ccnc(N4CCC45COC5)n3)c2c1	binding	1 µM	82%
Cn1nc(C(=O)NCc2ccc(C(=O)O)cc2)cc1-c1ccc2[nH]ccc2c1	cell-free assay	0.1 µM	88%
CN(C)c1ncc(F)c(-c2cnn3ncccc23)n1	binding	1 µM	61%
Nc1ncc2c(n1)-c1c([nH]c3ccc(C#CC4CC4)cc13)CCCC2	binding	1 µM	100%
COc1cc(C(=O)N2CCC(N3CCN(C)CC3)CC2)ccc1Nc1ncc2c(n1)N(C)c1ccccc1C(=O)N2C	binding	10 µM	4.2%
COc1ccc2cc(OCC3(C(=O)O)CN(C(=O)c4ccc(F)cc4)C3)ccc2c1	cell-free assay	1 µM	100%
O=C(c1ccc(Nc2ncc(Cl)c(-c3ccc(Cl)s3)n2)cc1)N1CCC(N2CCCC2)CC1	binding	1 µM	69%
C[C@@H]1CCN(c2nccc(-c3cnn4ncccc34)n2)C1	binding	1 µM	84%
C[C@@H]1CN(c2ccc3ncc(-c4ccc5[nH]nc(C6CC6)c5c4)n3n2)C[C@H](C)O1	binding	0.5 µM	100%
CC(C)(C)c1ccc(-c2nc(CBr)nn2-c2cccc(O)c2)cc1	cell-free assay	10 µM	100%
N[C@@H]1CCN(c2nccc(-c3cnn4ncccc34)n2)C1	binding	1 µM	70%
Cc1cnc(Nc2ccc(C(=O)N3CCC(N4CCCC4)CC3)cc2)nc1-c1cc2ccccc2s1	binding	1 µM	68%
